From ChEMBL document CHEMBL1136796 (J Med Chem, 2003)
pEC50, pIC50: −log10 of the molar value. Counter-ions that a name gives are not always drawn. Blank lines part the entries; values can stand above or below the molecule they belong to.

Key:
[1] = system: KB; assay: Cytotoxic activity against cellular metabolic activity of Cervix KB/HeLa tumor cell line using XTT proliferation assay after incubation with the compound for 48 h; assay type: functional, cell-based; conditions: Homo sapiens
[2] = system: SF-268; assay: Cytotoxic activity against cellular metabolic activity of Glioma SF-268 tumor cell line using XTT proliferation assay after incubation with the compound for 48 h; assay type: functional, cell-based; conditions: Homo sapiens, SF-268, 48 h
[3] = system: NCI-H460; assay: Tested for induction of cellular death in Human lung H-460 tumor cell line in Propidium Iodide Monolayer Assay; assay type: functional, cell-based
Summary of the method: (§1)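 Propidium iodide monolayer assay: cells seeded at 1 × 10^5 or 5 × 10^4 cells/mL, 24 h recovery, drug in triplicate for 3–6 days by doubling time; PI 25 μg/mL added, fluorescence (ex 530/em 620 nm) read before and after freezing at −18 °C for 24 h; viable cells from the difference; % T/C versus concentration.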

[4] = system: MAXF401 cell line; assay: Tested for induction of cellular death in Human breast 401NL tumor cell line in Propidium Iodide Monolayer Assay; assay type: functional, cell-based; summary of the method: as §1
[5] = system: MCF7; assay: Tested for induction of cellular death in Human breast MCF-7 tumor cell line in Propidium Iodide Monolayer Assay; assay type: functional, cell-based; summary of the method: as §1
[6] = system: LXFL 529; assay: Tested for induction of cellular death in Human lung LXF 529L tumor cell line in Propidium Iodide Monolayer Assay; assay type: functional, cell-based; summary of the method: as §1
[7] = system: Lung LXF 629L tumor cell line; assay: Tested for induction of cellular death in Human lung LXF 629L tumor cell line in Propidium Iodide Monolayer Assay; assay type: functional, cell-based; summary of the method: as §1
[8] = system: SF-268; assay: Tested for induction of cellular death in Human ZNS SF-268 tumor cell line in Propidium Iodide Monolayer Assay; assay type: functional, cell-based; summary of the method: as §1
[9] = system: RKO; assay: Cytotoxic activity against human colon adenocarcinoma RKO cells with ectopic inducible expression of cyclin-dependent kinase inhibitor p27kip1; assay type: functional, cell-based
[10] = system: RKO; assay: Cytotoxic activity against human colon adenocarcinoma RKO cells without ectopic inducible expression of cyclin-dependent kinase inhibitor p27kip1; assay type: functional, cell-based
[11] = system: RXF 944; assay: Tested for induction of cellular death in Human renal RXF 944L tumor cell line in Propidium Iodide Monolayer Assay; assay type: functional, cell-based; summary of the method: as §1
[12] = system: LT12 tumor cell line; assay: Antiproliferative activity against LT12 phenotype LT12 MDR tumor cell line; assay type: functional, cell-based; conditions: Rattus norvegicus
[13] = system: K562; assay: In vitro inhibitory concentration against human chronic myelogenous leukemia K562 cell growth; assay type: functional, cell-based
[14] = system: L1210; assay: Antiproliferative activity against L1210 phenotype L1210 VCR tumor cell line; assay type: functional, cell-based; conditions: Mus musculus
[15] = system: L1210; assay: Antiproliferative activity against L1210 tumor cell line; assay type: functional, cell-based; conditions: Mus musculus
[16] = system: SK-OV-3; assay: Cytotoxic activity against cellular metabolic activity of Ovary SKOV3 tumor cell line using XTT proliferation assay after incubation with the compound for 48 h; assay type: functional, cell-based; conditions: Homo sapiens, SK-OV-3, 48 h
[17] = system: P388/ADR; assay: Antiproliferative activity against P388 phenotype P388 ADR tumor cell line; assay type: functional, cell-based; conditions: Mus musculus
[18] = species: Sus scrofa; assay: Concentration required to inhibit Microtubule assembly compared to colchicine using EM studies; assay type: functional
[19] = molecular target: T1, Tubulin (Sus scrofa, UniProt P02554+P02550); assay: In vitro inhibition of maximum porcine tubulin assembly rate after 20 min at 37 degrees C; assay type: functional
[20] = species: Sus scrofa; assay: In vitro inhibitory concentration against tubulin assembly; assay type: functional
[21] = molecular target: T1, Tubulin; assay: In vitro inhibitory concentration required to displace [3H]colchicine from its binding site on Tubulin; assay type: protein assay
Summary of the method: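 Streptavidin-coated yttrium SPA beads were then added and bound radioactivity measured by scintillation counting. IC50 was derived by nonlinear regression.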

[22] = system: NCI-H460; assay: Cytotoxic activity against cellular metabolic activity of Lung NCI-H460 tumor cell line using XTT proliferation assay after incubation with the compound for 48 h; assay type: functional, cell-based; conditions: Homo sapiens, NCI-H460, 48 h
Summary of the method: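 NCI-H460 human lung tumor cells seeded at 1 × 10^3 cells/well in microtiter plates and exposed to a range of compound concentrations for 48 h. Proliferation read as cellular metabolic activity by XTT. At least two replicates (n = 2); IC50 obtained from dose–response curves by nonlinear regression.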

[23] = system: LT12 tumor cell line; assay: Antiproliferative activity against LT12 tumor cell line; assay type: functional, cell-based; conditions: Rattus norvegicus
[24] = system: P388 (Mus musculus); assay: Antiproliferative activity against P388 tumor cell line
[25] = system: HeLa (Homo sapiens); assay: Effective concentration required to arrest propidium iodide stained KB/HeLa cells in G2/M phase

pIC50 [12]: 6.72
pIC50 [13]: 7.70
pIC50 [14]: 6.89
pIC50 [15]: 6.85
pIC50 [17]: 6.59
pIC50 [18]: 6.15
IC50 [19]: 0.67 µM
pIC50 [20]: 6.17
IC50 [21]: 0.37 µM
pIC50 [23]: 6.49
pIC50 [24]: 6.80
pEC50 [25]: 6.69
Structure (SMILES): COc1ccc(C=C2c3ccccc3C(=O)c3ccccc32)cc1O
pIC50 [1]: 7.05
pIC50 [2]: 7.30
pIC50 [3]: > 8.00
pIC50 [4]: > 8.00
pIC50 [5]: > 8.00
pIC50 [6]: 6.28
pIC50 [7]: > 8.00
pIC50 [8]: 7.52
pIC50 [9]: < 5.05
pIC50 [10]: 7.22
pIC50 [11]: > 8.00
pIC50 [16]: 7.30
pIC50 [22]: 7.15

pIC50 [13]: 5.70
IC50 [19]: 4.4 µM
Structure (SMILES): O=C1c2ccccc2C(=Cc2ccccc2)c2ccccc21

pIC50 [13]: 6.77
IC50 [19]: 0.63 µM
pIC50 [20]: > 6.00
Structure (SMILES): COc1cc(C=C2c3ccccc3C(=O)c3ccccc32)cc(OC)c1O
pIC50 [3]: 5.51
pIC50 [4]: 6.62
pIC50 [5]: 5.38
pIC50 [6]: 5.13
pIC50 [7]: 6.14
pIC50 [8]: 6.21
pIC50 [11]: 6.82

pIC50 [13]: 5.85
IC50 [19]: 0.63 µM
pIC50 [20]: > 6.00
Structure (SMILES): COc1cc(C=C2c3ccccc3C(=O)c3ccccc32)ccc1O
pIC50 [3]: 5.63
pIC50 [4]: 5.82
pIC50 [5]: 5.60
pIC50 [6]: 5.49
pIC50 [7]: 5.68
pIC50 [8]: 5.53
pIC50 [11]: 5.55

pIC50 [13]: 6.15
Structure (SMILES): CCOC(=O)c1ccc(C=C2c3ccccc3C(=O)c3ccccc32)cc1

pIC50 [13]: 4.60
IC50 [19]: 2.6 µM
Structure (SMILES): COc1ccc(CC2c3ccccc3C(=O)c3ccccc32)cc1

pIC50 [13]: 6.22
IC50 [19]: 1.7 µM
Structure (SMILES): COc1ccc(C=C2c3ccccc3C(=O)c3ccccc32)cc1OC

pIC50 [13]: 4.21
IC50 [19]: > 10 µM
Structure (SMILES): COc1ccc(CC2c3ccccc3C(=O)c3ccccc32)cc1OC

IC50 [19]: > 10 µM
Structure (SMILES): COc1ccc(CC2c3ccccc3C(=O)c3ccccc32)cc1OC(=O)c1ccccc1

pIC50 [13]: 6.10
IC50 [19]: 0.91 µM
Structure (SMILES): Cc1cc(C=C2c3ccccc3C(=O)c3ccccc32)cc(C)c1O

pIC50 [13]: 6.22
IC50 [19]: > 10 µM
Structure (SMILES): COc1cc(C=C2c3ccccc3C(=O)c3ccccc32)cc(OC)c1

pIC50 [13]: 5.40
IC50 [19]: 10 µM
Structure (SMILES): COc1cc(C=C2c3ccccc3C(=O)c3ccccc32)cc(OC)c1OC

Structure (SMILES): COc1cc2c(c(OC)c1OC)-c1ccc(OC)c(=O)cc1[C@@H](NC(C)=O)CC2 [COLCHICINE]
pIC50 [1]: 7.52
pIC50 [2]: 7.30
pIC50 [9]: < 5.00
pIC50 [10]: 7.70
pIC50 [13]: 7.70
pIC50 [16]: 7.30
pIC50 [22]: 7.15

Structure (SMILES): COc1ccc(/C=C\c2cc(OC)c(OC)c(OC)c2)cc1O [COMBRETASTATIN A4]
pIC50 [13]: 7.70

pIC50 [13]: 8.00
Structure (SMILES): COc1cccc2c1C(=O)c1c(O)c3c(c(O)c1C2=O)C[C@@](O)(C(=O)CO)C[C@@H]3O[C@H]1C[C@H](N)[C@H](O)[C@H](C)O1 [DOXORUBICIN]
pIC50 [3]: 5.76
pIC50 [4]: 8.00
pIC50 [6]: 7.52
pIC50 [7]: 7.15
pIC50 [11]: 7.22

Structure (SMILES): COC(=O)Nc1nc2cc(C(=O)c3cccs3)ccc2[nH]1 [NOCODAZOLE]
pIC50 [1]: 6.85
pIC50 [2]: 6.52
pIC50 [9]: < 5.00
pIC50 [10]: 6.96
pIC50 [12]: 7.30
pIC50 [14]: 7.15
pIC50 [15]: 7.22
pIC50 [16]: 6.77
pIC50 [17]: 7.30
pIC50 [22]: 6.82
pIC50 [23]: 6.52
pIC50 [24]: 7.15
pEC50 [25]: 7.09

pIC50 [12]: 6.40
pIC50 [14]: < 5.30
pIC50 [15]: 7.22
pIC50 [17]: < 5.30
pIC50 [23]: 8.22
pIC50 [24]: 7.40
pEC50 [25]: 7.27
Structure (SMILES): CC(=O)O[C@H]1C(=O)[C@@]2(C)[C@H]([C@H](OC(=O)c3ccccc3)[C@]3(O)C[C@H](OC(=O)[C@H](O)[C@@H](NC(=O)c4ccccc4)c4ccccc4)C(C)=C1C3(C)C)[C@]1(OC(C)=O)CO[C@@H]1C[C@@H]2O [PACLITAXEL]
pIC50 [1]: 8.00
pIC50 [2]: 8.00
pIC50 [9]: < 5.52
pIC50 [10]: 8.00
pIC50 [16]: 8.00
pIC50 [22]: 8.00

pIC50 [13]: 9.00
Structure (SMILES): CC[C@]1(O)C[C@@H]2CN(CCc3c([nH]c4ccccc34)[C@@](C(=O)OC)(c3cc4c(cc3OC)N(C)[C@H]3[C@@](O)(C(=O)OC)[C@H](OC(C)=O)[C@]5(CC)C=CCN6CC[C@]43[C@@H]65)C2)C1 [VINBLASTINE SULFATE]

pIC50 [12]: 6.59
pIC50 [14]: < 5.30
pIC50 [15]: 7.70
pIC50 [17]: 5.96
pIC50 [23]: 9.00
pIC50 [24]: 8.00
Structure (SMILES): CC[C@]1(O)C[C@@H]2CN(CCc3c([nH]c4ccccc34)[C@@](C(=O)OC)(c3cc4c(cc3OC)N(C)[C@H]3[C@@](O)(C(N)=O)[C@H](O)[C@]5(CC)C=CCN6CC[C@]43[C@@H]65)C2)C1 [VINDESINE]
